Molecular target: Translocator protein (Rattus norvegicus, UniProt P16257)
Assay: Binding affinity against peripheral benzodiazepine receptor( PBR).
Outline: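 Rat cerebral cortex membranes washed repeatedly at 50000g in 50 mM phosphate pH 7.4, 2.3 mg tissue per sample. Filtration, scintillation counting. IC50 by log-probit analysis over six concentrations in duplicate, means of three experiments. Maximal concentration 1000 nM.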

Translocator protein, sequence (P16257 whole entry, looked up): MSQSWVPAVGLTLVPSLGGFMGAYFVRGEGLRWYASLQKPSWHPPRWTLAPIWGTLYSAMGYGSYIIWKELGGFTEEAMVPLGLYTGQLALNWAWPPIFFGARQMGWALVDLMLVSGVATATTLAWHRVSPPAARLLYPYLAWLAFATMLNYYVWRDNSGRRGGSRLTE

IC50, > 1000 nM:
CCCN(CCC)C(=O)Cc1c2[nH]c3ccccc3cc-2c(=O)n1-c1ccc(Cl)cc1 [2-[2-(4-Chloro-phenyl)-1-oxo-2,3-dihydro-1H-pyrrolo[3,4-b]quinolin-3-yl]-N,N-dipropyl-acetamide], CCCCCCN(CCCCCC)C(=O)Cc1c2[nH]c3ccccc3cc-2c(=O)n1-c1ccc(Cl)cc1 [2-[2-(4-Chloro-phenyl)-1-oxo-2,3-dihydro-1H-pyrrolo[3,4-b]quinolin-3-yl]-N,N-dihexyl-acetamide], O=c1c2ccc[nH]c-2cn1-c1ccc(Cl)cc1 [6-(4-Chloro-phenyl)-6,7-dihydro-pyrrolo[3,4-b]pyridin-5-one], CCCN(CCC)C(=O)Cc1c2[nH]cccc-2c(=O)n1-c1ccc(Cl)cc1 [2-[6-(4-Chloro-phenyl)-5-oxo-6,7-dihydro-5H-pyrrolo[3,4-b]pyridin-7-yl]-N,N-dipropyl-acetamide]
